From ChEMBL document CHEMBL2417382, “Derivatives of grindelic acid: from a non-active natural diterpene to synthetic antitumor derivatives” (2013)
Activity calls are given as the source filed them. The calls are words filed in the database; no cut-off is given here.

Legend:
Type in all cases: functional
T47D = experiment: Antiproliferative activity against human T47D cells after 48 hrs by SRB assay
How it was run: (§1)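 Cells grown in RPMI 1640 with 5% heat-inactivated FCS and 2 mM L-glutamine. Seeded per well at 20,000 (WiDr), 15,000 (T-47D) or 10,000 (HeLa, SW1573, HBL-100). Dosing started the day after plating, in triplicate at 1–100 µM, with 0.25% DMSO as the vehicle control. After 48 h, TCA fixation, SRB staining and OD at 492 nm. Percentage growth calculated against untreated cells from OD at T0 and end, using NCI formulas.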

SW1573 = experiment: Antiproliferative activity against human SW1573 cells after 48 hrs by SRB assay; settings: SW1573, 48 h; how it was run: as §1
HeLa = experiment: Antiproliferative activity against human HeLa cells after 48 hrs by SRB assay; how it was run: as §1
HBL-100 = experiment: Antiproliferative activity against human HBL100 cells after 48 hrs by SRB assay; settings: HBL-100, 48 h; how it was run: as §1
WiDr = experiment: Antiproliferative activity against human WiDr cells after 48 hrs by SRB assay; how it was run: as §1

Row | GI50 (T47D) [µM] | GI50 (SW1573) [µM] | GI50 (HeLa) [µM] | Compound | GI50 (HBL-100) [µM] | GI50 (WiDr)
1 | 3.9 | 11 | 5.3 | CC1=CC[C@H]2C(C)(C)CCC[C@]2(C)[C@@]12CC[C@@](C)(CC(=O)N(Cc1ccccc1)C(C)(C)C(=O)NC(C)(C)C)O2 | 4.6 | 12 µM
2 | 4.4 | 3.6 | 4.7 | CC1=CC[C@H]2C(C)(C)CCC[C@]2(C)[C@@]12CC[C@@](C)(CC(=O)N(Cc1ccccc1)C(C)(C)C(=O)NC1CCCCC1)O2 | 3.7 | 5.1 µM
3 | 32 | 18 | 19 | CCOC(=O)/C=C/C[C@]1(C)CC[C@@]2(O1)C(C)=CC[C@H]1C(C)(C)CCC[C@@]12C | 16 | 35 µM
4 | > 100 | > 100 | > 100 | CC1=CC[C@H]2C(C)(C)CCC[C@]2(C)[C@@]12CC[C@@](C)(CCn1cc(COc3cccc(OCc4cn(CC[C@]5(C)CC[C@@]6(O5)C(C)=CC[C@H]5C(C)(C)CCC[C@@]56C)nn4)c3)nn1)O2 | > 100 | > 100 µM
5 | 5.3 | 5.8 | 5.7 | CC1=CC[C@H]2C(C)(C)CCC[C@]2(C)[C@@]12CC[C@@](C)(CC(=O)N(c1ccccc1)C(C)(C)C(=O)NC(C)(C)C)O2 | 5.4 | 6.8 µM
6 | 44 | 15 | 25 | CCCCCCCCCCc1cn(CC[C@]2(C)CC[C@@]3(O2)C(C)=CC[C@H]2C(C)(C)CCC[C@@]23C)nn1 | 16 | 15 µM
7 | 21 | 5.9 | 22 | CC1=CC[C@H]2C(C)(C)CCC[C@]2(C)[C@@]12CC[C@@](C)(CC(=O)N(c1ccccc1)C(C)(C)C(=O)Nc1c(C)cccc1C)O2 | 8.7 | 37 µM
8 | 32 | 20 | 18 | CCOC(=O)/C(C)=C/C[C@]1(C)CC[C@@]2(O1)C(C)=CC[C@H]1C(C)(C)CCC[C@@]12C | 17 | 37 µM
9 | 17 | 11 | 17 | CC1=CC[C@H]2C(C)(C)CCC[C@]2(C)[C@@]12CC[C@@](C)(CCn1cc(C[C@]3(C)CC[C@@]4(O3)C(C)=CC[C@H]3C(C)(C)CCC[C@@]34C)nn1)O2 | 9.3 | inactive
10 | > 100 | > 100 | > 100 | C#Cc1cccc(-c2cn(CC[C@]3(C)CC[C@@]4(O3)C(C)=CC[C@H]3C(C)(C)CCC[C@@]34C)nn2)c1 | > 100 | > 100 µM
11 | 4.3 | 3 | 2.7 | CC1=CC[C@H]2C(C)(C)CCC[C@]2(C)[C@@]12CC[C@@](C)(CCn1cc(CCCCc3cn(CC[C@]4(C)CC[C@@]5(O4)C(C)=CC[C@H]4C(C)(C)CCC[C@@]45C)nn3)nn1)O2 | 2.9 | –
12 | > 100 | > 100 | > 100 | CC1=CC[C@H]2C(C)(C)CCC[C@]2(C)[C@@]12CC[C@@](C)(CCOC(=O)NCc1cn(CC[C@]3(C)CC[C@@]4(O3)C(C)=CC[C@H]3C(C)(C)CCC[C@@]34C)nn1)O2 | > 100 | > 100 µM
13 | 17 | 17 | 18 | CC1=CC[C@H]2C(C)(C)CCC[C@]2(C)[C@@]12CC[C@@](C)(C/C=C/CO)O2 | 17 | 17 µM
14 | 15 | 18 | 17 | CC1=CC[C@H]2C(C)(C)CCC[C@]2(C)[C@@]12CC[C@@](C)(C[C@H]1O[C@@H]1CO)O2 | 16 | 17 µM
15 | > 100 | > 72 | > 100 | CC1=CC[C@H]2C(C)(C)CC[C@H](O)[C@]2(C)[C@@]12CC[C@@](C)(CC(=O)O)O2 | > 100 | > 100 µM
16 | 16 | 19 | 17 | CC1=CC[C@H]2C(C)(C)CCC[C@]2(C)[C@@]12CC[C@@](C)(CCO)O2 | 17 | 21 µM

Row | GI50 (T47D) [µM] | GI50 (SW1573) [µM] | GI50 (HeLa) [µM] | Compound | GI50 (HBL-100) [µM] | GI50 (WiDr)
17 | 15 | 18 | 16 | CC1=CC[C@H]2C(C)(C)CCC[C@]2(C)[C@@]12CC[C@@](C)(C/C=C(\C)CO)O2 | 16 | 19 µM
18 | 17 | 17 | 18 | CC1=CC[C@H]2C(C)(C)CCC[C@]2(C)[C@@]12CC[C@@](C)(CCOC(=O)n1ccnc1)O2 | 16 | 13 µM
19 | > 100 | > 100 | > 100 | CC1=CC[C@H]2C(C)(C)CCC[C@]2(C)[C@@]12CC[C@@](C)(CCN=[N+]=[N-])O2 | > 100 | > 100 µM
20 | 26 | 17 | 17 | CC1=CC[C@H]2C(C)(C)CCC[C@]2(C)[C@@]12CC[C@@](C)(CC=O)O2 | 14 | 15 µM
21 | 69 | 49 | 60 | CC1=CC[C@H]2C(C)(C)CCC[C@]2(C)[C@@]12CC[C@@](C)(CC(=O)O)O2 | 46 | 57 µM
22 | 28 | 15 | 16 | C#CC[C@]1(C)CC[C@@]2(O1)C(C)=CC[C@H]1C(C)(C)CCC[C@@]12C | 17 | 4.8 µM
23 | 16 | 18 | 17 | CC1=CC[C@H]2C(C)(C)CCC[C@]2(C)[C@@]12CC[C@@](C)(C[C@@H]1O[C@H]1CO)O2 | 16 | 19 µM
24 | 4.3 | 8 | 7.8 | CC1=CC[C@H]2C(C)(C)CCC[C@]2(C)[C@@]12CC[C@@](C)(CCOC(=O)NCCCN(C)C)O2 | 6.1 | 1.4 µM
25 | 19 | 18 | 16 | COC(=O)C[C@]1(C)CC[C@@]2(O1)C(C)=CC[C@H]1C(C)(C)CCC[C@@]12C | 17 | 23 µM
26 | 19 | 16 | 18 | CC1=CC[C@H]2C(C)(C)CCC[C@]2(C)[C@@]12CC[C@@](C)(CC(=O)N(Cc1ccccc1)C(C)(C)C(=O)NCCN1CCOCC1)O2 | 16 | 12 µM
27 | 40 | 14 | 30 | CC1=CC[C@H]2C(C)(C)CCC[C@]2(C)[C@@]12CC[C@@](C)(CC(=O)N(Cc1ccccc1)C(C)(C)C(=O)NC(C)(C)C(C)(C)C)O2 | 10 | 49 µM
28 | 1.9 | 1.2 | 1.6 | CC1=CC[C@H]2C(C)(C)CCC[C@]2(C)[C@@]12CC[C@@](C)(CC(=O)N(Cc1ccccc1)C(C)(C)C(=O)NCc1ccccc1)O2 | 0.95 | 1.8 µM
29 | 16 | 13 | 14 | C#CCNC(=O)OCC[C@]1(C)CC[C@@]2(O1)C(C)=CC[C@H]1C(C)(C)CCC[C@@]12C | 14 | 12 µM
30 | 3 | 1.8 | 2.9 | CCCCNC(=O)C(C)(C)N(Cc1ccccc1)C(=O)C[C@]1(C)CC[C@@]2(O1)C(C)=CC[C@H]1C(C)(C)CCC[C@@]12C | 1.9 | 3.1 µM
31 | 31 | 5.1 | 11 | CC1=CC[C@H]2C(C)(C)CCC[C@]2(C)[C@@]12CC[C@@](C)(CC(=O)N(Cc1ccccc1)C(C)(C)C(=O)Nc1c(C)cccc1C)O2 | 8.9 | 38 µM

Row | Compound | GI50 (T47D) [µM] | GI50 (SW1573) [µM] | GI50 (HeLa) [µM] | GI50 (HBL-100) [µM] | GI50 (WiDr)
32 | CC[C@@]1(O)C(=O)OCc2c1cc1n(c2=O)Cc2cc3ccccc3nc2-1 [CAMPTOTHECIN] | 2 | 0.25 | 0.6 | 0.23 | 1.8 µM
